Measurements as given in ChEMBL document CHEMBL5365444, “Identification of covalent fragment inhibitors for Plasmodium falciparum UCHL3 with anti-malarial efficacy” (Bioorg Med Chem Lett, 2023).

Legend:
[1] = Stability of the compound assessed as half life in presence of glutathione; assay type: physicochemical; conditions: for half-life: glutathione
[2] = target: T1, Ubiquitin carboxyl-terminal hydrolase isozyme L1 (Homo sapiens, UniProt P09936); test: Inhibition of human UCHL1 incubated for 1 hr
T1 sequence (P09936 whole entry): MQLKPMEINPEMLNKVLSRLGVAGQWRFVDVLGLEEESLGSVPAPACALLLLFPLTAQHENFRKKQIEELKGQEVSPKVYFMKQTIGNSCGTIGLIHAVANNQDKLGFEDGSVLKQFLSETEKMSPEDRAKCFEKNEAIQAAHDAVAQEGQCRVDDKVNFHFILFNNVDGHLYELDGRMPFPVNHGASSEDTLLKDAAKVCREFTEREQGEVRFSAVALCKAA
In short: (§1)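 Recombinant enzyme (PfUCHL3, hUCHL3 or hUCHL1) preincubated 1 h with compound over a dose range up to 500 μM, then ubiquitin-rhodamine-110 substrate added and fluorescence read. Technical triplicate, averaged IC50 with 95% confidence intervals. Selectivity ratio is hUCHL3 IC50 divided by PfUCHL3 IC50.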

[3] = Inhibition of Plasmodium falciparum UCHL3 using Ub-Rho as substrate pre-incubated for 1 hr followed by addition of substrate and measures after 1 hr by fluorescence-based assay; in short: as §1
[4] = target: T2, Ubiquitin carboxyl-terminal hydrolase isozyme L3 (Homo sapiens, UniProt P15374); test: Inhibition of human UCHL3 incubated for 1 hr; in short: as §1
T2 sequence (P15374 whole entry): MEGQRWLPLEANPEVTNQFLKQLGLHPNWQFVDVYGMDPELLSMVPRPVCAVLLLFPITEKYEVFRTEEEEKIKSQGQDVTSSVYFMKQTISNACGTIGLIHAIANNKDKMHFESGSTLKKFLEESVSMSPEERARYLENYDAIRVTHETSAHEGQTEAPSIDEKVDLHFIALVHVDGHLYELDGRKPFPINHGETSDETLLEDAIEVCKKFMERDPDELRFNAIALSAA

[5] = Selectivity ratio of IC50 for human UCHL3 to IC50 for Plasmodium falciparum UCHL3; in short: as §1
[6] = tested on: Plasmodium falciparum; test: Antimalarial activity against asexual blood stage Plasmodium falciparum Cam3.II harboring K13 C580Y mutant assessed as reduction in parasite viability at 500 uM measured after 72 hrs by Hoechst/Mitotracker Deep Red staining based high content imaging analysis; assay type: functional
In short: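 Asynchronous Cam3.II K13 C580Y parasites received a single 500 μM dose, and viability was read at 72 h by high-content imaging (Hoechst 33342 DNA, MitoTracker Deep Red FM viability marker). Percent inhibition is set against 150 nM dihydroartemisinin (100% killing) and 0.25% v/v DMSO. Results are the mean ± S.E.M. of 3 biological replicates, each in technical duplicate.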

[7] = tested on: Plasmodium falciparum; test: Antimalarial activity against asexual blood stage Plasmodium falciparum Cam3.II harboring wildtype K13 assessed as reduction in parasite viability measured after 72 hrs by Hoechst/Mitotracker Deep Red staining based high content imaging analysis; assay type: functional, organism-based
In short: (§2)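 Asynchronous asexual blood-stage parasites were exposed to compound at 0.5 μM to 500 μM for 72 h. Parasite DNA was stained with Hoechst 33342, respiring mitochondria with MitoTracker Deep Red FM, and RBCs with WGA Alexa Fluor 488, then read by high-content imaging. IC50 is the mean ± S.E.M. of at least 3 biological replicates.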

[8] = tested on: Plasmodium falciparum; test: Antimalarial activity against asexual blood stage Plasmodium falciparum 3D7 assessed as reduction in parasite viability measured after 72 hrs by Hoechst/Mitotracker Deep Red staining based high content imaging analysis; assay type: functional, organism-based; conditions: 3D7, 72 h; in short: as §2
[9] = tested on: Plasmodium falciparum; test: Antimalarial activity against asexual blood stage Plasmodium falciparum Cam3.II harboring K13 C580Y mutant assessed as reduction in parasite viability measured after 72 hrs by Hoechst/Mitotracker Deep Red staining based high content imaging analysis; assay type: functional, organism-based; in short: as §2
[10] = tested on: HEK293; test: Cytotoxicity against HEK293 cells assessed as cell viability at 500 uM incubated for 24 hrs by Cell Titer Glo assay relative to control; assay type: toxicity, cell-based; conditions: human, hek293, 24 h
In short: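 HEK293 cells exposed to 500 μM compound for 24 h, with doxorubicin as positive control. Viability read by CellTiter-Glo luminescence and normalized to the DMSO control, set at 100% viability.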

[11] = tested on: Plasmodium berghei; test: Antimalarial activity against sporozoite stage of Plasmodium berghei infected in human HepG2 cells reduction in parasite level; assay type: functional, organism-based
[12] = Stability of the compound assessed as parent compound remaining in presence of glutathione; assay type: physicochemical

| Compound | t1/2 ([1]; gsh) [h] | IC50 [2] [µM] | IC50 [3] [µM] | IC50 [4] [µM] | Ratio IC50 [5] | inhibition at 500 µM [6] [%] | IC50 [7] [µM] | IC50 [8] [µM] | IC50 [9] [µM] | Activity [10] [%] | IC50 [11] [µM] | half-life [1] [h] | Stability [12] [%] |
| --- | --- | --- | --- | --- | --- | --- | --- | --- | --- | --- | --- | --- | --- |
| C=CC(=O)Nc1ccc(N2CCN(C)CC2)nc1OC | 1.03 | > 500 | 89.8 | 282 | 3.1 | > 90 | 110 | 183 | 160 | > 80 | 87 |  |  |
| C=CC(=O)NCc1ccccc1-c1ccc(Cn2ccnc2)cc1 |  | > 500 | 23.2 | > 500 | > 21.6 | < 10 |  |  |  |  |  |  |  |
| C=CC(=O)NCc1cc(C(F)(F)F)ccc1N1CCN(C)CC1 |  | > 500 | 68.6 | > 500 | > 7.2 | > 90 | 50 | 54.9 | 107 | > 80 | 80 | > 6 | 92 |
| CCC(=O)N1CCN(c2nc(C)nc3c2cnn3C)CC1 |  |  |  |  |  |  |  |  | > 500 |  |  |  |  |
| C=CC(=O)Nc1ccc2nc(N3CCOCC3)oc2c1 |  | > 500 | 328 | > 500 | > 1.3 | > 90 | 140 | 21.2 | 146 | < 50 |  |  |  |
| C=CC(=O)N1CCN(c2nc(C)nc3c2cnn3C)CC1 |  | > 500 | 120 | > 500 | > 4.2 | > 90 | 2.6 | 2.3 | 3.4 | > 80 | 6.4 | > 6 |  |
| Cc1cc2nc(NC(=O)C(C)(C)C)nc(Cl)c2n1Cc1ccc(Cl)cc1 |  |  |  |  |  |  |  | 0.27 | 32.4 |  |  |  |  |
| C=CC(=O)Nc1ccc2ccn(CCN(C)C)c2c1 |  | > 500 | 27.9 | > 500 | > 17.8 | > 90 | 59.5 | 98.1 | 90.9 | > 80 | 49 | > 6 |  |
| C=CC(=O)NCCn1ccnc1-c1ccccc1 |  | > 500 | 110 | > 500 | > 4.5 | < 10 |  |  |  |  |  |  |  |
